# In publication PMC5680101 (The journal of physical chemistry. B, 2017):
# Read-outs that look alike come from different tables or passages of the source.
# Columns and labels:
# Assay type in all cases: binding, E. coli
# FhuA ΔC/Δ7L_30N = FhuA ΔC/Δ7L_30N (Escherichia coli, UniProt P06971); conditions: for q (slope factor or transition steepness): calculated at the midpoint of the dissociation phase; for ΔRh: decrease in hydrodynamic radius as a result of detergent desolvation; for p (Hill coefficient): four-parameter Hill fit; for p (Hill coefficient) / rmax / rmin / Kd: 200 mM NaCl, 50 mM HEPES; for p (Hill coefficient) / Kd: pH 7.4, 24°C; for rmax: maximum anisotropy at detergent concentrations above the CMC; for rmax / rmin: pH 7.4; for Rh max: maximum hydrodynamic radius of the proteomicelle; for rmin: minimum anisotropy, extrapolated for the lowest detergent concentration; for Kd: read-out: Kd (apparent dissociation constant), midpoint of dose-dependent dissociation phase; for Dr fast: rotational diffusion coefficient under desolvation conditions; for Dr slow: rotational diffusion coefficient under solvation conditions; for ΔG: ΔG = RT ln Kd
# Chain of FhuA ΔC/Δ7L_30N (P06971 194-747, stated change not applied): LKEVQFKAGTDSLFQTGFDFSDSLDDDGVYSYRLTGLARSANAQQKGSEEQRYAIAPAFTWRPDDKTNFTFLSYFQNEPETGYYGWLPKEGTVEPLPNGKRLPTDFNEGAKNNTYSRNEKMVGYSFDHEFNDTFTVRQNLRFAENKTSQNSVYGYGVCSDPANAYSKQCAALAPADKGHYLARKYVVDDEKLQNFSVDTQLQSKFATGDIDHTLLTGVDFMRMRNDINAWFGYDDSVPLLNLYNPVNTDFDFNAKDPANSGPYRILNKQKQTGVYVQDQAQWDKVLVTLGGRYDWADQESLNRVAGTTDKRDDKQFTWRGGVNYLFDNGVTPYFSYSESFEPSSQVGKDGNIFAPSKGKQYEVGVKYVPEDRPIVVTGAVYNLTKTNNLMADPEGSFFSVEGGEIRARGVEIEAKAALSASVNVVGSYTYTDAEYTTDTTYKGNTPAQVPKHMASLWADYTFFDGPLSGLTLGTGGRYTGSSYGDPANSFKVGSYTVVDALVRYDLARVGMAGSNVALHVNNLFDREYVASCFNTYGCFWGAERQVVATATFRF
# FhuA ΔC/Δ5L = FhuA ΔC/Δ5L (Escherichia coli, UniProt P06971, DEL561-566/INS560[…], form not given); conditions: for q (slope factor or transition steepness): calculated at the midpoint of the dissociation phase; for ΔRh: decrease in hydrodynamic radius as a result of detergent desolvation; for p (Hill coefficient): four-parameter Hill fit; for p (Hill coefficient) / rmax / rmin / Kd: 200 mM NaCl, 50 mM HEPES; for p (Hill coefficient) / Kd: pH 7.4, 24°C; for rmax: maximum anisotropy at detergent concentrations above the CMC; for rmax / rmin: pH 7.4; for Rh max: maximum hydrodynamic radius of the proteomicelle; for rmin: minimum anisotropy, extrapolated for the lowest detergent concentration; for Kd: read-out: Kd (apparent dissociation constant), midpoint of dose-dependent dissociation phase; for Dr fast: rotational diffusion coefficient under desolvation conditions; for Dr slow: rotational diffusion coefficient under solvation conditions; for ΔG: ΔG = RT ln Kd
# Chain of FhuA ΔC/Δ5L (P06971 194-747, stated change not applied): as above
# OmpG = OmpG (Escherichia coli, UniProt P76045, D245C); assay: biochemical; conditions: for q (slope factor or transition steepness): calculated at the midpoint of the dissociation phase; for ΔRh: decrease in hydrodynamic radius as a result of detergent desolvation; for p (Hill coefficient): four-parameter Hill fit; for rmax: maximum anisotropy at detergent concentrations above the CMC; for rmax / rmin: pH 7.4; for Rh max: maximum hydrodynamic radius of the proteomicelle; for rmin: minimum anisotropy, extrapolated for the lowest detergent concentration; for Dr fast: rotational diffusion coefficient under desolvation conditions; for Dr slow: rotational diffusion coefficient under solvation conditions; for ΔG: ΔG = RT ln Kd
# Chain of OmpG (P76045 22-301 D245C): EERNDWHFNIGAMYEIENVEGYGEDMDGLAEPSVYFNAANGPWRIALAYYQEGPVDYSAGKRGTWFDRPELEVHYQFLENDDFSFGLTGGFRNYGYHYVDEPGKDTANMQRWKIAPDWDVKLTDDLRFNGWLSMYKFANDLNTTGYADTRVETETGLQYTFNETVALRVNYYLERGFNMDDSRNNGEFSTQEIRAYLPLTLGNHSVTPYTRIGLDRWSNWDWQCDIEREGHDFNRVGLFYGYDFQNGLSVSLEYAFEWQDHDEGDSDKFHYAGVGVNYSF
# FhuA ΔC/Δ5L_25N = FhuA ΔC/Δ5L_25N (Escherichia coli, UniProt P06971); conditions: for q (slope factor or transition steepness): calculated at the midpoint of the dissociation phase; for ΔRh: decrease in hydrodynamic radius as a result of detergent desolvation; for p (Hill coefficient): four-parameter Hill fit; for p (Hill coefficient) / rmax / rmin / Kd: 200 mM NaCl, 50 mM HEPES; for p (Hill coefficient) / Kd: pH 7.4, 24°C; for rmax: maximum anisotropy at detergent concentrations above the CMC; for rmax / rmin: pH 7.4; for Rh max: maximum hydrodynamic radius of the proteomicelle; for rmin: minimum anisotropy, extrapolated for the lowest detergent concentration; for Kd: read-out: Kd (apparent dissociation constant), midpoint of dose-dependent dissociation phase; for Dr fast: rotational diffusion coefficient under desolvation conditions; for Dr slow: rotational diffusion coefficient under solvation conditions; for ΔG: ΔG = RT ln Kd
# Chain of FhuA ΔC/Δ5L_25N (P06971 194-747, stated change not applied): as the sequence (P06971 194-747, stated change not applied) above
# acidic β-barrel proteins = assay: steady-state FP anisotropy, detergent desolvation, acidic β barrels; conditions: physiological pH
# In short: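 Acidic β-barrels: FhuA ΔC/Δ5L, with a GS-rich single-Cys loop replacing turn T7, labeled with Texas Red C2 maleimide in 6 M Gdm-HCl. OmpG D224C labeled in 8 M urea at 1:20 protein:dye. Detergent-refolded protein diluted into wells of varying detergent spanning the CMC, 28 nM final protein. 15 min equilibration, kinetic steady-state anisotropy read, 24 h endpoints covered at 4°C.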
# basic β-barrel proteins = assay: steady-state FP anisotropy, detergent desolvation, basic β barrels
# In short: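 Basic FhuA variants, C-terminal His6, labeled with 200 μM Texas Red C2 maleimide overnight at room temperature in 6 M Gdm-HCl. Denatured protein refolded by 50-fold dilution into 200 mM NaCl, 50 mM HEPES, pH 7.4, 4°C, detergent above CMC. Then diluted into wells of varying detergent, 28 nM final protein. 15 min equilibration, kinetic anisotropy read, 24 h endpoints at 4°C.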
# [1] = 200 mM NaCl, 50 mM HEPES, pH 7.4, 24°C
# [2] = read-out: Kd (apparent dissociation constant), midpoint of dose-dependent dissociation phase, 200 mM NaCl, 50 mM HEPES, pH 7.4, 24°C
smiles,measurement,setting,value
"OC[C@H]1O[C@H](O[C@H]2[C@H](O)[C@@H](O)[C@H](OCCCCC3CCCCC3)O[C@@H]2CO)[C@H](O)[C@@H](O)[C@@H]1O [CYMAL-4, 4-cyclohexyl-1-Butyl-β-D-maltoside]",q (slope factor or transition steepness),FhuA ΔC/Δ7L_30N,0.17 mM⁻¹
same,ΔRh,FhuA ΔC/Δ7L_30N,1.5 ± 0.2 nm
same,p (Hill coefficient),FhuA ΔC/Δ7L_30N,2.3 ± 0.9
same,rmax,FhuA ΔC/Δ7L_30N,0.345 ± 0.004
same,Rh max,FhuA ΔC/Δ7L_30N,2.9 nm
same,rmin,FhuA ΔC/Δ7L_30N,0.168 ± 0.025
same,Kd,FhuA ΔC/Δ7L_30N,4500 ± 1100 µM
same,Dr fast,FhuA ΔC/Δ7L_30N,5.5 ± 1.2 10^7 s^−1
same,Dr slow,FhuA ΔC/Δ7L_30N,0.63 ± 0.05 10^7 s^−1
same,ΔG,FhuA ΔC/Δ7L_30N,-3.2 ± 0.1 kcal/mol
same,q (slope factor or transition steepness),FhuA ΔC/Δ5L,0.38 mM⁻¹
same,ΔRh,FhuA ΔC/Δ5L,1.7 ± 0.1 nm
same,p (Hill coefficient),FhuA ΔC/Δ5L,3.7 ± 0.1
same,rmax,FhuA ΔC/Δ5L,0.367 ± 0.001
same,Rh max,FhuA ΔC/Δ5L,3.6 nm
same,rmin,FhuA ΔC/Δ5L,0.242 ± 0.001
same,Kd,FhuA ΔC/Δ5L,5300 ± 100 µM
same,Dr fast,FhuA ΔC/Δ5L,2.6 ± 0.1 10^7 s^−1
same,Dr slow,FhuA ΔC/Δ5L,0.36 ± 0.01 10^7 s^−1
same,ΔG,FhuA ΔC/Δ5L,-3.1 ± 0.1 kcal/mol
same,q (slope factor or transition steepness),OmpG,0.25 mM⁻¹
same,ΔRh,OmpG,1.2 ± 0.1 nm
same,p (Hill coefficient),OmpG; [1],6.7 ± 0.1
same,rmax,"OmpG; 200 mM NaCl, 50 mM HEPES",0.326 ± 0.001
same,Rh max,OmpG,2.6 nm
same,rmin,"OmpG; 200 mM NaCl, 50 mM HEPES",0.163 ± 0.001
same,Kd,OmpG; [2],4600 ± 100 µM
same,Dr fast,OmpG,5.8 ± 0.1 10^7 s^−1
same,Dr slow,OmpG,0.90 ± 0.01 10^7 s^−1
same,ΔG,OmpG,-3.2 ± 0.1 kcal/mol
same,q (slope factor or transition steepness),FhuA ΔC/Δ5L_25N,0.28 mM⁻¹
same,ΔRh,FhuA ΔC/Δ5L_25N,1.4 ± 0.1 nm
same,p (Hill coefficient),FhuA ΔC/Δ5L_25N,5.2 ± 0.3
same,rmax,FhuA ΔC/Δ5L_25N,0.341 ± 0.001
same,Rh max,FhuA ΔC/Δ5L_25N,2.9 nm
same,rmin,FhuA ΔC/Δ5L_25N,0.166 ± 0.001
same,Kd,FhuA ΔC/Δ5L_25N,5700 ± 100 µM
same,Dr fast,FhuA ΔC/Δ5L_25N,5.6 ± 0.1 10^7 s^−1
same,Dr slow,FhuA ΔC/Δ5L_25N,0.69 ± 0.01 10^7 s^−1
same,ΔG,FhuA ΔC/Δ5L_25N,-3.1 ± 0.1 kcal/mol
C[C@H](CCC(=O)NCCC[N+](C)(C)CCCS(=O)(=O)[O-])[C@H]1CC[C@H]2[C@@H]3[C@H](O)C[C@@H]4C[C@H](O)CC[C@]4(C)[C@H]3C[C@H](O)[C@]12C [CHAPS],rmax,FhuA ΔC/Δ7L_30N,~0.17
same,rmin,FhuA ΔC/Δ7L_30N,~0.16
same,Dr fast,FhuA ΔC/Δ7L_30N,~6.0 10^7 s^−1
same,Dr slow,FhuA ΔC/Δ7L_30N,~5.2 10^7 s^−1
same,q (slope factor or transition steepness),FhuA ΔC/Δ5L,0.015 mM⁻¹
same,ΔRh,FhuA ΔC/Δ5L,0.77 ± 0.18 nm
same,p (Hill coefficient),FhuA ΔC/Δ5L,1.7 ± 0.6
same,rmax,FhuA ΔC/Δ5L,0.292 ± 0.004
same,Rh max,FhuA ΔC/Δ5L,2.2 nm
same,rmin,FhuA ΔC/Δ5L,0.172 ± 0.048
same,Kd,FhuA ΔC/Δ5L,3300 ± 1800 µM
same,Dr fast,FhuA ΔC/Δ5L,1.5 ± 0.1 10^7 s^−1
same,ΔG,FhuA ΔC/Δ5L,-3.4 ± 0.5 kcal/mol
same,p (Hill coefficient),OmpG; [1],~1.6
same,rmax,"OmpG; 200 mM NaCl, 50 mM HEPES",0.318 ± 0.002
same,Rh max,OmpG,2.5 nm
same,Kd,OmpG; [2],< 600 µM
same,Dr slow,OmpG,1.0 ± 0.1 10^7 s^−1
same,rmax,FhuA ΔC/Δ5L_25N,~0.17
same,rmin,FhuA ΔC/Δ5L_25N,~0.15
same,Dr fast,FhuA ΔC/Δ5L_25N,~6.6 10^7 s^−1
same,Dr slow,FhuA ΔC/Δ5L_25N,~5.2 10^7 s^−1
"CCCCCCCCCCO[C@@H]1O[C@H](CO)[C@@H](O[C@H]2O[C@H](CO)[C@@H](O)[C@H](O)[C@H]2O)[C@H](O)[C@H]1O [DM, n-decyl-β-D-maltoside]",q (slope factor or transition steepness),FhuA ΔC/Δ7L_30N,1.07 mM⁻¹
same,ΔRh,FhuA ΔC/Δ7L_30N,1.0 ± 0.1 nm
same,p (Hill coefficient),FhuA ΔC/Δ7L_30N,27 ± 6
same,rmax,FhuA ΔC/Δ7L_30N,0.312 ± 0.001
same,Rh max,FhuA ΔC/Δ7L_30N,2.4 nm
same,rmin,FhuA ΔC/Δ7L_30N,0.168 ± 0.007
same,Kd,FhuA ΔC/Δ7L_30N,900 ± 100 µM
same,Dr fast,FhuA ΔC/Δ7L_30N,1.0 ± 0.1 10^7 s^−1
same,Dr slow,FhuA ΔC/Δ7L_30N,5.5 ± 0.4 10^7 s^−1
same,ΔG,FhuA ΔC/Δ7L_30N,-4.1 ± 0.1 kcal/mol
same,q (slope factor or transition steepness),FhuA ΔC/Δ5L,0.072 mM⁻¹
same,ΔRh,FhuA ΔC/Δ5L,1.6 ± 0.1 nm
same,p (Hill coefficient),FhuA ΔC/Δ5L,3.5 ± 0.5
same,rmax,FhuA ΔC/Δ5L,0.360 ± 0.001
same,Rh max,FhuA ΔC/Δ5L,3.3 nm
same,rmin,FhuA ΔC/Δ5L,0.219 ± 0.005
same,Kd,FhuA ΔC/Δ5L,1700 ± 100 µM
same,Dr fast,FhuA ΔC/Δ5L,3.3 ± 0.2 10^7 s^−1
same,Dr slow,FhuA ΔC/Δ5L,0.44 ± 0.01 10^7 s^−1
same,ΔG,FhuA ΔC/Δ5L,-3.8 ± 0.1 kcal/mol
same,Kd,OmpG,1800 ± 400 µM
same,q (slope factor or transition steepness),OmpG,0.064 mM⁻¹
same,ΔRh,OmpG,0.95 ± 0.04 nm
same,p (Hill coefficient),OmpG; [1],4.1 ± 1.2
same,rmax,"OmpG; 200 mM NaCl, 50 mM HEPES",0.327 ± 0.001
same,Rh max,OmpG,2.6 nm
same,rmin,"OmpG; 200 mM NaCl, 50 mM HEPES",0.214 ± 0.005
same,Dr fast,OmpG,3.5 ± 0.2 10^7 s^−1
same,Dr slow,OmpG,0.89 ± 0.02 10^7 s^−1
same,ΔG,OmpG,-3.7 ± 0.1 kcal/mol
same,Kd,acidic β-barrel proteins,~1800 µM
same,q (slope factor or transition steepness),FhuA ΔC/Δ5L_25N,1.30 mM⁻¹
same,ΔRh,FhuA ΔC/Δ5L_25N,1.5 ± 0.1 nm
same,p (Hill coefficient),FhuA ΔC/Δ5L_25N,27 ± 3
same,rmax,FhuA ΔC/Δ5L_25N,0.343 ± 0.002
same,Rh max,FhuA ΔC/Δ5L_25N,3.0 nm
same,rmin,FhuA ΔC/Δ5L_25N,0.166 ± 0.003
same,Kd,FhuA ΔC/Δ5L_25N,900 ± 100 µM
same,Dr fast,FhuA ΔC/Δ5L_25N,5.6 ± 0.2 10^7 s^−1
same,Dr slow,FhuA ΔC/Δ5L_25N,0.66 ± 0.03 10^7 s^−1
same,ΔG,FhuA ΔC/Δ5L_25N,-4.1 ± 0.1 kcal/mol
same,Hill cooperativity p,"basic β-barrel proteins; basic FhuA proteins, pH 7.4",~ 27
same,Kd,basic β-barrel proteins; physiological pH,~900 µM
